Test results published in ChEMBL document CHEMBL4007497, “Development of Potent and Selective Antagonists for the UTP-Activated P2Y4 Receptor” (J Med Chem, 2017).
Values joined by “and” are separate entries in the source; they are usually repeats but may differ in a detail not shown here. Equal entries are not always repeated. Values belong to the compound of their own block, whether it stands above or below them. Active and inactive are the calls of the source. No cut-off for these calls is given here.

Legend:
P2Y purinoceptor 4 [1] = biological target: T1, P2Y purinoceptor 4 (Homo sapiens, UniProt P51582); experiment: Antagonist activity at human P2Y4 receptor transfected in human 1321N1 cells assessed as inhibition of UTP-activated intracellular calcium mobilization preincubated for 30 mins followed by UTP addition by fluo-4-dye based fluorescence assay; assay type: functional, cell-based
T1 sequence (P51582 whole entry): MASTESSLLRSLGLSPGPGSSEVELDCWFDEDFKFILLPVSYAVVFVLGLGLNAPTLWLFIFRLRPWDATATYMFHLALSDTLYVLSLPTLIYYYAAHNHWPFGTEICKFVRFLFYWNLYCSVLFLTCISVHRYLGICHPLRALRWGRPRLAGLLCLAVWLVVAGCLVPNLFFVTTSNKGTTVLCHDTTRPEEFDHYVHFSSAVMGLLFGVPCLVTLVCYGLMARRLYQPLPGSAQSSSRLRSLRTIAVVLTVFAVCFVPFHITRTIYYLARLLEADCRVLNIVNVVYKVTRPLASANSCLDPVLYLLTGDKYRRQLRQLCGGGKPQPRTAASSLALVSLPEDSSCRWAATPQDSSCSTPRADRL
In short: (§1)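 1321N1 astrocytoma cells stably expressing the human P2Y subtype, grown in DMEM with 10 % FCS and 200 μg/mL G418 at 37 °C. Plated 50,000 cells/well about 24 h before testing. Cells loaded with fluo-4 AM for 1 h, then placed in HBSS and preincubated 30 min with compound. Agonist was injected at about EC80: ADP 500 nM (P2Y1), UTP 500 nM (P2Y2, P2Y4), UDP 750 nM (P2Y6). Fluorescence read at ex 488/em 525 nm. At least three independent experiments in duplicate. IC50 obtained by nonlinear regression.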

P2Y purinoceptor 6 [2] = biological target: T2, P2Y purinoceptor 6 (Homo sapiens, UniProt Q15077); experiment: Antagonist activity at human P2Y6 receptor transfected in human 1321N1 cells assessed as inhibition of UDP-activated intracellular calcium mobilization preincubated for 30 mins followed by UDP addition by fluo-4-dye based fluorescence assay; assay type: functional, cell-based; in short: as §1
T2 sequence (Q15077 whole entry): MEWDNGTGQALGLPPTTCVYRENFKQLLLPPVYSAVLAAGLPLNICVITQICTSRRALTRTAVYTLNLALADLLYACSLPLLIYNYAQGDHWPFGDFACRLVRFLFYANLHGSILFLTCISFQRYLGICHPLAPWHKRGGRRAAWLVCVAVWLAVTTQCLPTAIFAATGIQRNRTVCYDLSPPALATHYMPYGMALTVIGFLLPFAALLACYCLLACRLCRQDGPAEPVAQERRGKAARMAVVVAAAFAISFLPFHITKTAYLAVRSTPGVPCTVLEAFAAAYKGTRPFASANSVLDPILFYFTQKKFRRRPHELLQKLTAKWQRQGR

P2Y purinoceptor 12 [3] = biological target: T3, P2Y purinoceptor 12 (Homo sapiens, UniProt Q9H244); experiment: Antagonist activity at human P2Y12 receptor expressed in CHO cells assessed as inhibition of 2-MeSADP-induced beta-arrestin translocation preincubated for 30 mins followed by 2-MeSADP addition measured after 90 mins by luminescence-based topcount method; assay type: cell-based
T3 sequence (Q9H244 whole entry): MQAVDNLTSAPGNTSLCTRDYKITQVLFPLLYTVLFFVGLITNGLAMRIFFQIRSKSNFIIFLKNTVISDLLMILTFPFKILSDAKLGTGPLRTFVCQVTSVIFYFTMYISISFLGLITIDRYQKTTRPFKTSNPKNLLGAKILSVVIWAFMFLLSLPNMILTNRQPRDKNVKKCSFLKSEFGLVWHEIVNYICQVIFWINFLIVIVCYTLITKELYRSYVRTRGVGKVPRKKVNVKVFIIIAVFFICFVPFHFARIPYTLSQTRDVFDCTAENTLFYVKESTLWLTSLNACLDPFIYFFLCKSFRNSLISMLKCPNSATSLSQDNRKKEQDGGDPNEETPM

P2Y purinoceptor 2 = P2Y purinoceptor 2 (Homo sapiens, UniProt P41231); experiment: Antagonist activity at human P2Y2 receptor transfected in human 1321N1 cells assessed as inhibition of UTP-activated intracellular calcium mobilization preincubated for 30 mins followed by UTP addition by fluo-4-dye based fluorescence assay; assay type: functional, cell-based; in short: as §1
Chain of P2Y purinoceptor 2 (P41231 whole entry): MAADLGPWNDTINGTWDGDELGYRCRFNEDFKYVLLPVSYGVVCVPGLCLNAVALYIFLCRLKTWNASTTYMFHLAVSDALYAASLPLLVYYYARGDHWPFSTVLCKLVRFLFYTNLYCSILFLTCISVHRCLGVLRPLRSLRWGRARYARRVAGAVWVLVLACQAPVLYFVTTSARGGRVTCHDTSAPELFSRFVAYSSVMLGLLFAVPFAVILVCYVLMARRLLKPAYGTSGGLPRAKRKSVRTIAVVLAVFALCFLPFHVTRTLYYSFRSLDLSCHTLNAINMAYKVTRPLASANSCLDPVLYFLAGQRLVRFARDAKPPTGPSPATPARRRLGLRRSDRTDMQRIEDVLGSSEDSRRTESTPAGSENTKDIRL

P2Y purinoceptor 6 [4] = biological target: T2, P2Y purinoceptor 6; experiment: Antagonist activity at human P2Y6 receptor transfected in human 1321N1 cells assessed as inhibition of UDP-activated intracellular calcium mobilization at 50 uM preincubated for 30 mins followed by UDP addition by fluo-4-dye based fluorescence assay; assay type: functional, cell-based
P2Y purinoceptor 1 [5] = biological target: T4, P2Y purinoceptor 1 (Homo sapiens, UniProt P47900); experiment: Antagonist activity at human P2Y1 receptor transfected in human 1321N1 cells assessed as inhibition of ADP-activated intracellular calcium mobilization at 50 uM preincubated for 30 mins followed by ADP addition by fluo-4-dye based fluorescence assay; assay type: functional, cell-based
T4 sequence (P47900 whole entry): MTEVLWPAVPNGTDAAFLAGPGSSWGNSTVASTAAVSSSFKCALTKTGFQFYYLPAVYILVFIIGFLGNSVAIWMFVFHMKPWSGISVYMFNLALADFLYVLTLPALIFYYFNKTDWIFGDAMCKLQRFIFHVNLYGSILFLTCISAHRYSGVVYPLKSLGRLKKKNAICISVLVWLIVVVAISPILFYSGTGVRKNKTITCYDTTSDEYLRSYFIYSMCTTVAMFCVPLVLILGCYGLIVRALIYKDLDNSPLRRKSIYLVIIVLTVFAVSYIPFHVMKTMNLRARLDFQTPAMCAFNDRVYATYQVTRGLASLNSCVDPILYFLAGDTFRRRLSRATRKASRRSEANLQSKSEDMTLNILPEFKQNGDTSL

P2Y purinoceptor 1 [6] = biological target: T4, P2Y purinoceptor 1; experiment: Antagonist activity at human P2Y1 receptor transfected in human 1321N1 cells assessed as inhibition of ADP-activated intracellular calcium mobilization preincubated for 30 mins followed by ADP addition by fluo-4-dye based fluorescence assay; assay type: functional, cell-based; in short: as §1
P2Y purinoceptor 4 [7] = biological target: T1, P2Y purinoceptor 4; experiment: Antagonist activity at human P2Y4 receptor transfected in human 1321N1 cells assessed as inhibition of UTP-activated intracellular calcium mobilization at 100 uM preincubated for 30 mins followed by UTP addition by fluo-4-dye based fluorescence assay; assay type: functional, cell-based
P2Y purinoceptor 4 [8] = biological target: T1, P2Y purinoceptor 4; experiment: Non-competitive antagonist activity at human P2Y4 receptor transfected in human 1321N1 cells assessed as inhibition of UTP-activated intracellular calcium mobilization at 15 uM preincubated for 30 mins followed by UTP addition by fluo-4-dye based fluorescence assay; assay type: functional, cell-based
In short: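 Fluo-4-loaded 1321N1 cells stably expressing human P2Y4 were preincubated 30 min with fixed antagonist concentrations up to 15 μM in HBSS. Full UTP concentration-response curves were then recorded by injecting UTP and reading fluorescence immediately (ex 488/em 525 nm). The mode of antagonism was judged from depression of the maximum versus rightward shift. EC50 values were compared by unpaired t-test.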

P2Y purinoceptor 12 [9] = biological target: T3, P2Y purinoceptor 12; experiment: Competitive antagonist activity at human P2Y12 receptor expressed in CHO cells assessed as forskolin/ 2-methylthio-ADP-induced cAMP production preincubated for 10 mins followed 2-methylthio-ADP addition measured after 3.5 hrs by luciferase reporter gene assay; assay type: functional, cell-based; details: read-out: pA2 (converted)

IC50 (P2Y purinoceptor 4 [1]): 0.409 µM
IC50 (P2Y purinoceptor 6 [2]): > 100 µM
IC50 (P2Y purinoceptor 12 [3]): 3.59 µM
IC50 (P2Y purinoceptor 2): 13.1 µM
inhibition (P2Y purinoceptor 6 [4]): 12%
inhibition (P2Y purinoceptor 1 [5]): 61%
IC50 (P2Y purinoceptor 1 [6]): 25 µM
SMILES: Nc1c(S(=O)(=O)O)cc(Nc2ccc(SCc3cccnc3)cc2)c2c1C(=O)c1ccccc1C2=O

IC50 (P2Y purinoceptor 4 [1]): > 100 µM
inhibition (P2Y purinoceptor 4 [7]): 31%
SMILES: Nc1c(S(=O)(=O)O)cc(Nc2ccc(Cl)cc2C(=O)O)c2c1C(=O)c1ccccc1C2=O

IC50 (P2Y purinoceptor 4 [1]): > 100 µM
inhibition (P2Y purinoceptor 4 [7]): 33%
SMILES: Nc1c(S(=O)(=O)O)cc(Nc2cc(F)ccc2C(=O)O)c2c1C(=O)c1ccccc1C2=O

IC50 (P2Y purinoceptor 4 [1]): 100 µM
inhibition (P2Y purinoceptor 4 [7]): 57%
SMILES: Cc1cc(Nc2ccc(F)cc2C(=O)O)c2c(c1N)C(=O)c1ccccc1C2=O

inhibition (P2Y purinoceptor 4 [7]): 17% and 25%
SMILES: Nc1c(S(=O)(=O)O)cc(Nc2ccc(F)cc2C(=O)O)c2c1C(=O)c1ccccc1C2=O

IC50 (P2Y purinoceptor 4 [1]): > 100 µM
inhibition (P2Y purinoceptor 4 [7]): 10%
SMILES: Nc1c(S(=O)(=O)O)cc(Nc2cccc(F)c2C(=O)O)c2c1C(=O)c1ccccc1C2=O

IC50 (P2Y purinoceptor 4 [1]): 0.233 µM
IC50 (P2Y purinoceptor 6 [2]): 12.5 µM
IC50 (P2Y purinoceptor 12 [3]): 2.41 µM
IC50 (P2Y purinoceptor 2): 8.54 µM
IC50 (P2Y purinoceptor 1 [6]): 5.48 µM
inhibition (P2Y purinoceptor 4 [8]): Active
SMILES: Cc1ccc(Sc2ccc(Nc3cc(S(=O)(=O)O)c(N)c4c3C(=O)c3ccccc3C4=O)cc2)c(C)c1

Kb (P2Y purinoceptor 12 [9]): 0.000158 µM
SMILES: Nc1c(S(=O)(=O)O)cc(Nc2ccc(Nc3ccccc3)c(S(=O)(=O)O)c2)c2c1C(=O)c1ccccc1C2=O
